# Published values pooled from the literature.
# Lines come from different studies, so protocols differ.
# Target: Serine/threonine-protein kinase TAO3 (TAOK3, Homo sapiens, UniProt Q9H2K8)
# One construct used (Q9H2K8 1-898): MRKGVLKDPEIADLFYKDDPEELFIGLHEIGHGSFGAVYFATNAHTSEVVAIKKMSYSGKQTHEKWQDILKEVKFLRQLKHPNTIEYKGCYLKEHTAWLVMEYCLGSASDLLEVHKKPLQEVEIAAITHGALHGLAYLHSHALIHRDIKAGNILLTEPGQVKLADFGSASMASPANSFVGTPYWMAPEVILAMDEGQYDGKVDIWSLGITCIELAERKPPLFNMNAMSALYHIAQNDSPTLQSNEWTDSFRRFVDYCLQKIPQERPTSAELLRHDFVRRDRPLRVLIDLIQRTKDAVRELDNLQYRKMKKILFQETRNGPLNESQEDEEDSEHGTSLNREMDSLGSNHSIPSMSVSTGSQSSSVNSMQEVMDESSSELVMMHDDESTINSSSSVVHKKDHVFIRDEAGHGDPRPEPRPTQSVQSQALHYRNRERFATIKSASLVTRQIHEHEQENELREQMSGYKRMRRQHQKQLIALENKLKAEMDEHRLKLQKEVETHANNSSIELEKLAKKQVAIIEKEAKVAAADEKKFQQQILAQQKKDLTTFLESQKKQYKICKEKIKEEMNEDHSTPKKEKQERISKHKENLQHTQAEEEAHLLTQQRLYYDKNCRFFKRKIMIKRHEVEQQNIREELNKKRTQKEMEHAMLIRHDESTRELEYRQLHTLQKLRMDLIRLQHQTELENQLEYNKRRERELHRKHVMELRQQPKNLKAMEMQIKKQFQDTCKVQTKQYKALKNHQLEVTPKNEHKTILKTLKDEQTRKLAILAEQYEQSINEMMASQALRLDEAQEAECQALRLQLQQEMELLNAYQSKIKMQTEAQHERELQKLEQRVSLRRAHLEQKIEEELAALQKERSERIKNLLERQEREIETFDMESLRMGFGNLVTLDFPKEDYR
Structure (SMILES),assay,conditions,endpoint,result
CCCOc1ccc(OC)c(F)c1C(=O)c1ccc(C(=O)N[C@@H]2CNC[C@H]2NC(=O)c2ccc3[nH]ncc3c2)cc1,"enzyme activity, inhibitor",10 µM,remaining activity,81%
CC(C)(C)c1nc(-c2cccc(NS(=O)(=O)c3c(F)cccc3F)c2F)c(-c2ccnc(N)n2)s1,"enzyme activity, inhibitor, radiometric",1 µM,remaining activity,91%
COc1ccc2c(c1)O[C@@H](c1ccc(OC)c(OC)c1)C[C@H]2NC(=O)C1(c2ccc3c(c2)OC(F)(F)O3)CC1,"cell-free assay, competition with immobilised ligand",1 µM,remaining binding,91%
COc1cc(Nc2c(C#N)cnc3cc(OCCCN4CCN(C)CC4)c(OC)cc23)c(Cl)cc1Cl,cell-free assay,0.5 µM,remaining signal,71.3%
CCCCN(CCCC)C(=O)CN1C[C@H](c2cc(OC)c3c(c2)OCO3)[C@@H](C(=O)O)[C@@H]1CC(C)(C)CCC,"cell-free assay, competition with immobilised ligand",1 µM,remaining binding,63.2%
COc1cc(-c2cc(-c3ccc(N4CCNCC4)cc3)cnc2C)cc(OC)c1OC,"enzyme activity, inhibitor",0.1 µM,inhibition,3%
C#Cc1cccc(Nc2ncnc3cc(OCCOC)c(OCCOC)cc23)c1,cell-free assay,0.5 µM,remaining signal,106%
O=C(O)[C@@H]1[C@@H](Cn2nnc3ccccc3c2=O)CC[C@H]1C(=O)c1ccc(OCCC2CCOCC2)cc1,"cell-free assay, competition with immobilised ligand",1 µM,remaining binding,100%
CCOc1cc(-c2nncn2C)ccc1Nc1ncc2cc(C)nc(NCC(C)(C)C)c2n1,"cell-free assay, TR-FRET",1 µM,inhibition,≤ 15%
Cc1nc(C2CCN(C(=O)c3ccc(OC(F)(F)F)cc3N)CC2)c2ncc(N3CCN(C)CC3)cc2n1,"cell-free assay, competition with immobilised ligand",1 µM,remaining binding,100%
Cc1cc(NC(=O)c2cccc3cc(-c4cccc5[nH]nc(N)c45)ccc23)ccc1F,"enzyme activity, inhibitor",0.1 µM,activity vs control,96%
N#CCCc1ccc2c(c1)-c1[nH]c3ccc([N+](=O)[O-])cc3c1CC(=O)N2,cell-free assay,0.5 µM,remaining signal,66%
CN(C)c1nccc(-c2cnn3ncccc23)n1,binding,1 µM,remaining binding,73%
O=C1NC(=O)c2cc(Nc3ccc(F)cc3)c(Nc3ccc(F)cc3)cc21,cell-free assay,0.5 µM,remaining signal,89.9%
CN(C)C(=O)Cn1cc(-c2nc(C3(c4ccc(-c5cnc(N)nc5)cc4)CC3)no2)cn1,"cell-free assay, competition with immobilised ligand",1 µM,remaining binding,67%
Cc1ccc(Nc2nccc(N(C)c3ccc4c(C)n(C)nc4c3)n2)cc1S(N)(=O)=O,"enzyme activity, inhibitor",10 µM,inhibition,96%
CCOCCn1cc(C(=O)Nc2ccc(-n3nc(-c4cccnc4)cc3C(F)(F)F)cn2)ccc1=O,"cell-free assay, competition with immobilised ligand",1 µM,remaining binding,66%
CCN(CC)c1ccc(C2=NNC(=O)CC2C)cc1[N+](=O)[O-] (centres unmarked),"enzyme activity, inhibitor",10 µM,remaining activity,95%
O=[N+]([O-])c1cccc2[nH]c(CNc3nc(N4CCOCC4)nc4c3ncn4-c3ccsc3)nc12,"binding, competition with immobilised ligand",10 µM,binding vs control,85%
Nc1ncnc2occ(-c3ccc(NC(=O)Nc4cc(C(F)(F)F)ccc4F)cc3)c12,"cell-free assay, inhibitor",20 µM,remaining signal,0.05%
Cc1sc(C(=O)NC2COC2)cc1-n1cc(NC(=O)Nc2c(F)cccc2Cl)cn1,"enzyme activity, inhibitor",10 µM,remaining activity,98%
O=C1Nc2ccc(Cl)cc2C1=Cc1cc(Cl)c(O)c(Cl)c1,cell-free assay,0.5 µM,remaining signal,50.6%
Cc1ccc(NC(=O)c2ccc(C)c(C(F)(F)F)c2)cc1C#Cc1nn(C2CCC(O)CC2)c2ncnc(N)c12 (centres unmarked),cell-free assay,10 µM,remaining signal,2%
